From paper PMC11348278 (Proceedings of the National Academy of Sciences of the …, 2024)
pIC50, pKd: −log10 of the molar value.

Key:
[1] = tested on: L444P/L444P GCase; experiment: GCase lysed cell assay; type: cell-based, human; conditions: L444P/L444P fibroblasts, 72 h; for improvement of GCase activity, compound alone: individual treatment (Fig. 5B)
[2] = tested on: integrated stress response (eIF2B); conditions: read-out: IC50 (reversal of ISR effects); cited from earlier work
[3] = tested on: U251 cells; experiment: PIKfyve-related vacuolization, brightfield microscopy of U251 cells; type: cell-based, human; conditions: high concentrations
How it was run: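 U251 cells plated at 25,000 cells/well, attached overnight, then treated for 24 h in DMSO (final 0.1%). Vacuolization observed by brightfield microscopy.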

[4] = tested on: L444P/L444P Gaucher patient fibroblasts; experiment: Nuclear stain cell toxicity/viability; type: cell-based, human; conditions: 72 h, 2.5 µM A16 / 10 µM A18
How it was run: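 Toxicity by nuclear stains: fibroblasts at 10,000 cells/well, attached overnight, then treated for 72 h in DMSO (final 0.1%). Stained with Hoechst and SYTOX Orange per the manufacturer's instructions.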

[5] = tested on: L444P/L444P Gaucher patient fibroblasts; experiment: CellTiter-Glo ATP-based viability assay, patient fibroblasts; type: cell-based, human; conditions: 72 h
How it was run: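 Viability by ATP content: fibroblasts seeded at 10,000 cells/well, attached overnight, then treated for 72 h in DMSO (final 0.1%). CellTiter-Glo added per the manufacturer's instructions; luminescence-based ATP read-out.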

[6] = tested on: ISR and KEGG lysosome pathway genes; type: cell-based, human; conditions: L444P fibroblasts, 24 h; A16 500 nM, A18 1 µM, Apilimod 50 nM
[7] = placebo-controlled trials; cited from earlier work
[8] = biological target: isolated recombinant PIKfyve (Homo sapiens, UniProt Q9Y2I7); experiment: DiscoveRX KINOMEScan for PIKfyve; type: binding
Sequence of isolated recombinant PIKfyve (Q9Y2I7 whole entry): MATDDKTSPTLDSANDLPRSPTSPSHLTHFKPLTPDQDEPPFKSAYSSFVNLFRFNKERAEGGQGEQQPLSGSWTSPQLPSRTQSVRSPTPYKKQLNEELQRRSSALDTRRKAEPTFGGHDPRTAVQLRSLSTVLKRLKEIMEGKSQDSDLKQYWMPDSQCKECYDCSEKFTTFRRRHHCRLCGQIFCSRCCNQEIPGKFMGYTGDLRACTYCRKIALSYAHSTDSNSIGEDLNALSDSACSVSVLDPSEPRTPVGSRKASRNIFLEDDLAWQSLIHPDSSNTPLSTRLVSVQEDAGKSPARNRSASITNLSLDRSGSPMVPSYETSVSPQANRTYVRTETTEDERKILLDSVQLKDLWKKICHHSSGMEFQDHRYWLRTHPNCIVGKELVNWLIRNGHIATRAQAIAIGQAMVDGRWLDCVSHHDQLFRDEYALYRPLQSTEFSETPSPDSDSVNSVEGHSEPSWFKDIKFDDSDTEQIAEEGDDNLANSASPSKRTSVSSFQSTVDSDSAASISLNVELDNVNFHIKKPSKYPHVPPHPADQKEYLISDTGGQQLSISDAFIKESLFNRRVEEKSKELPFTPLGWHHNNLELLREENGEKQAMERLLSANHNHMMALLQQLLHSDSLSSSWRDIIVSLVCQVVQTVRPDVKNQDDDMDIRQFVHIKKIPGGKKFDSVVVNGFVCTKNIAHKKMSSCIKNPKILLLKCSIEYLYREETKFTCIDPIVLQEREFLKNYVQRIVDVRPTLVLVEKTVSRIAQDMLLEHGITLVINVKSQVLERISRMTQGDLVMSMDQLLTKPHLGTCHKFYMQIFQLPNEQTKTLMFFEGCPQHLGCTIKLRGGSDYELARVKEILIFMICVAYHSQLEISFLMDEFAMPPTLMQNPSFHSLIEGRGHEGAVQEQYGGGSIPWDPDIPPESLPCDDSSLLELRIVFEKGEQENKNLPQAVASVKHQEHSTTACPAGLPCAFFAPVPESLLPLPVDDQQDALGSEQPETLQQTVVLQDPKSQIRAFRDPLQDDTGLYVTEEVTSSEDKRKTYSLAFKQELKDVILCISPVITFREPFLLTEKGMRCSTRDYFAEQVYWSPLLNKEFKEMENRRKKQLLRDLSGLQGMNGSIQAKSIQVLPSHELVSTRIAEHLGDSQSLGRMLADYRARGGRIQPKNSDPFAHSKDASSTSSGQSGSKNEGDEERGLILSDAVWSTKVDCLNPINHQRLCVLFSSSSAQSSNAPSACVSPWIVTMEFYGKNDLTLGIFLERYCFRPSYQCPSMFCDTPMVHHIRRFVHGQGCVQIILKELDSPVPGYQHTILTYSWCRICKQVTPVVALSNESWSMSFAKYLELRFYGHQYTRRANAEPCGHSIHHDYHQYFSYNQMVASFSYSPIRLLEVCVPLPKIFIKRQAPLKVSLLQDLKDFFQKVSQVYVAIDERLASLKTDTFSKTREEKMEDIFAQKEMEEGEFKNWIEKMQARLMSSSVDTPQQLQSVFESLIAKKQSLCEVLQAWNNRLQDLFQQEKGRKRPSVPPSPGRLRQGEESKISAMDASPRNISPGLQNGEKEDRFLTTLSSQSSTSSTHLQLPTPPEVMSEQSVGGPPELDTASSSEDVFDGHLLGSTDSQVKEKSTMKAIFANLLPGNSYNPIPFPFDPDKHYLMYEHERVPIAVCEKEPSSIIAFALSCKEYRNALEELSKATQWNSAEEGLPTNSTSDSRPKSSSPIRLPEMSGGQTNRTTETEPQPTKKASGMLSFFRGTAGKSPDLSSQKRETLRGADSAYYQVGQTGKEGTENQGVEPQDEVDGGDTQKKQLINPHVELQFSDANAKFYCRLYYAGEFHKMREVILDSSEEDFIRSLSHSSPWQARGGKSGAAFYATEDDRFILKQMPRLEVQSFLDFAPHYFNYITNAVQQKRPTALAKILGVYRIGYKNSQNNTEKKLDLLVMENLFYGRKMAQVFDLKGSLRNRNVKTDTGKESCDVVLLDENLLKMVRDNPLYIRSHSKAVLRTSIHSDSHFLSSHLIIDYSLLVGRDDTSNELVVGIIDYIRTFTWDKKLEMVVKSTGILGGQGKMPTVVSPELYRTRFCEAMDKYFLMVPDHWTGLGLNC

O=C(COc1ccc(Cl)cc1)NC1CCC(NC(=O)COc2ccc(Cl)cc2)CC1 (stereo not shown) [ISRIB, reference compound]
improvement of GCase activity, compound alone [1]: ~ 10%
pIC50 [2]: 8.30

Ic1ccc(Nc2nc(NCCN3CCOCC3)nc(N3CCOCC3)n2)cc1 [A18]
vacuolization phenotype [3]: vacuolization phenotype
cell toxicity (Hoechst and Sytox Orange staining) [4]: minimal cell toxicity
cell viability (CellTiter-Glo ATP-based) [5]: above vehicle treatment
ISR activation by RNAseq-based transcriptional changes [6]: do not see RNAseq-based transcriptional changes

Cc1cccc(/C=N/Nc2cc(N3CCOCC3)nc(OCCc3ccccn3)n2)c1 [Apilimod]
efficacy in autoimmune disorders (Crohn's Disease, Rheumatoid Arthritis) [7]: failed to show any efficacy
safety and pharmacokinetic profiles [7]: favorable safety and pharmacokinetic profiles
ISR activation by RNAseq-based transcriptional changes [6]: do not see RNAseq-based transcriptional changes

c1ccc2c(-c3nn4c(-c5ccncc5)nnc4s3)c[nH]c2c1 [A16]
pKd [8]: > 9.77
vacuolization phenotype [3]: vacuolization phenotype
increase of GCase activity, cotreatment with ISRIB (observed) ([1]; A16 + ISRIB (Fig. 5B)): ~ 100%
improvement of GCase activity, compound alone [1]: ~ 70%
cell toxicity (Hoechst and Sytox Orange staining) [4]: minimal cell toxicity
cell viability (CellTiter-Glo ATP-based) [5]: above vehicle treatment
ISR activation by RNAseq-based transcriptional changes [6]: do not see RNAseq-based transcriptional changes
